FN deposition inh = fibronectin deposition inhibition; AH1F fibroblasts, Alexa488-fibronectin deposition fluorescence, overnight; inhibition, % at 12.6 µM; 0.086% of 350,000 active; AID 743247;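 active means mean inhibition across replicates of 30% or more, regardless of how many single replicates reach that level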;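 further: positive control wells lacked labelled fibronectin entirely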
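Measured by – fluorescence 485/525 nm · System – AH1F fibroblast monolayer, labelled fibronectin deposition · Amount – 10000 cells per well · Buffer or medium – serum-reduced DMEM (2% serum) · Doses – single dose, pinned · Also added – fluorescent fibronectin at 24 nM final · Schedule – 1 h cell attachment, overnight exposure to compound and label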
Ecoli rRNA inh = inhibitors of bacterial rRNA selective over humanized ribosomes | AID 720706 | GFP signal change (wild-type ribosome), % (test concentration not listed) | E. coli WT GFP vs humanized-ribosome RFP mutants, fluorescence, 24 h; stronger effect = lower value; DMSO median 0, no signal -100 | 1.6% of 350,000 active;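 active means significant combined selectivity score with lowered wild-type GFP, culture density cut under 30%, mutant RFP and density less affected; inactive means any of these conditions unmet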
S100A4 MyoIIA = blocks human S100A4 binding to myosin IIA peptide. inhibition, % at 10.7 µM. S100A4/TAMRA-MyoIIA peptide fluorescence polarization. AID 652163. 0.14% of 360,000 active;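 active means mean inhibition of at least 70% across replicates, with every replicate also reaching that level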
Target sequence (P26447 whole entry, looked up): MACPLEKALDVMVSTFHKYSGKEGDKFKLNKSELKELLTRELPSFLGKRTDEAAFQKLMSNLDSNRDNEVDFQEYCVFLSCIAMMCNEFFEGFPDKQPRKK
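Assay system: human S100A4 monomer with TAMRA-labelled myosin IIA peptide / Buffer or medium: Calcium-containing HEPES buffer, pH 7.2 / Reagent: TAMRA-labelled myosin IIA heavy-chain peptide probe, 5 nM / Compound: one dose per compound / Timing: polarization read 5 min after assay mix addition, stable 5–60 min / Benchmarks: neutral control DMSO, positive control TFP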
Env fusion inh = inhibitors of HIV Env-mediated cell fusion; HeLa-JRFL Env/CEM21 cell fusion, luciferase; 1.1% of 360,000 active; inhibition, % at 12.3 µM;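 active means mean replicate inhibition score of at least 50 and every replicate individually at or above 50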;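 further: 0% = plate neutral controls and 100% = maraviroc near 300 nM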
miR122 inh = miR-122 inhibition in Huh7 cells; Huh7 miR-122 Renilla luciferase sensor, 48 h; neutral wells = 0, positive control = 100; activation (reporter increase), % at 12.5 µM; 0.3% of 340,000 active;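 active means mean replicate activation score at least 90 and every replicate individually at or above 90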;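 further: higher luciferase means less miR-122 activity so hits act as miR-122 inhibitors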
Vif imaging = HIV Vif inhibition; HEK293T cells, Vif self-association by quenched fluorescence, imaging, 24 h; inhibition, % at 7.49 µM; 0.35% of 340,000 active; AID 602346; in the data active means inhibition above about 50%, passing the limit was not always enough
The depositor's hits bear a star; i = inactive; / = not tested or not shown; [ ] = another dose, or the depositor's remark. Shown are actives, neighbours in structure and some others; about 2.6% of the full set was active somewhere.

SMILES | FN deposition inh | Ecoli rRNA inh | S100A4 MyoIIA | Env fusion inh | miR122 inh | Vif imaging
O=C(Nc1ccc2c(c1)[C@@H]1C[C@H](CC(=O)N3CCCCC3)O[C@H](CO)[C@@H]1O2)Nc1ccccc1F | 0 | -3 | / | -16[16.7 µM] | 7[16.7 µM] | /
O=C(c1ccc2c(c1)CCN2S(=O)(=O)c1ccccc1)N1CCN(c2ccccc2F)CC1 | -8 | -22* | -3 | -4 | 0 | -1
CO[C@@H]1CN(C)C(=O)c2ccc(NC(C)=O)cc2OC[C@H](C)N(Cc2cc(F)ccc2F)C[C@@H]1C | 6 | -9 | 105* | / | 1[16.7 µM] | /
Cc1nc2cc3ccccc3cc2n1C | -2 | / | / | / | / | 14
C[C@H](CO)N1C[C@H](C)[C@H](CN(C)C(=O)NC2CCCC2)Oc2ncc(-c3ccccc3F)cc2C1=O | 2 | -3 | -20 | 4[16.7 µM] | -23[16.7 µM] | /
CO[C@@H]1CN(C)C(=O)c2cc(NC(=O)NC(C)C)ccc2OC[C@H](C)NC[C@@H]1C | -3 | 2 | / | 14[16.7 µM] | -2[16.7 µM] | /
Cc1ccc2nc(NC(=O)CSCC(=O)OCC(=O)c3ccc(Br)cc3)sc2c1 | -6 | / | / | 73* | -2 | 1
COc1ccc(/C=C/C(=O)c2ccc([N+](=O)[O-])o2)cc1OC | 35* | -4 | -2 | -143 | / | /
C[C@@H]1CCCCO[C@H](CN(C)CC2CCCCC2)[C@H](C)CN([C@H](C)CO)C(=O)c2cc(NC(=O)CCC(F)(F)F)ccc2O1 | / | 1 | / | 14[16.7 µM] | -7[16.7 µM] | /
CCN(C(=O)COC(=O)c1cc(-c2ccc(C)o2)nc2ccccc12)C1CCS(=O)(=O)C1 (stereo unspecified) | / | 14 | -5 | -9 | / | 2
COc1ccc(Nc2nc(N3CCCC3)nc(N3CCOCC3)n2)cc1 | -1 | -4 | -4 | 19 | / | 4
CCOc1ccccc1-c1noc(CCC(=O)Nc2cccnc2)n1 | 3 | -2 | -4 | -11 | -1 | 15
C[C@@]12C(=O)N(CCc3c[nH]c4ccccc34)CC(=O)N1[C@H]1c3ccccc3OC[C@@H]1[C@@H]2c1ccccc1 | 0 | 7 | 2 | 82* | -4 | -4
O=C(O)CC/C(=C\c1ccc(N2CCCC2)c([N+](=O)[O-])c1)c1nc2ccccc2s1 | -8 | -40* | 5 | 1 | / | -6
[N-]=[N+]=Nc1ccccc1C[C@@]1(C(=O)NCCN2CCOCC2)N=C(c2ccc(OCCCO)cc2)O[C@@H]1c1ccccc1N=[N+]=[N-] | / | / | 3 | 6[16.7 µM] | / | /
CC(=O)Nc1ccc2c(c1)C(=O)N(C)C[C@@H](C)[C@@H](CN(C)C(=O)NC(C)C)O2 | -12 | -1 | / | / | / | /
CC(C)C(=O)N1CCN(c2ccc(NC(=O)c3ccc([N+](=O)[O-])o3)cc2Cl)CC1 | 37* | -38 | -2 | i | / | 25
O=C(N/N=C/c1ccncc1)c1cccs1 | / | / | / | / | -1 | 1
O=C(C1CCOCC1)N1[C@H](CO)[C@H](c2ccccc2)C12CN(Cc1cncnc1)C2 | -6 | 3 | -4 | / | / | /
C[C@@H]1CCCCO[C@H](CN(C)C(=O)C2CCCCC2)[C@@H](C)CN([C@@H](C)CO)C(=O)c2cc(NC(=O)c3ccccc3)ccc2O1 | / | -3 | 3 | 1[16.7 µM] | -1[16.7 µM] | /
Cc1ccc(N(C(=O)CCCC(=O)Nc2ccccn2)C(C(=O)NC2CCCC2)c2ccc(O)cc2)cc1C (stereo unspecified) | 1 | 5 | 0 | 15 | 6 | -5
Cc1ccccc1S(=O)(=O)N1C[C@@H]2C(C(=O)C[C@@H]3C(=O)N(C)C(=O)[C@@H]32)[C@@H]1c1ccc(Cl)cc1 (stereo partly specified) | -4 | -1 | -5 | 61* | / | /
CN1C(=O)c2cc(NC(=O)c3ccc(F)c(F)c3)ccc2OC[C@H]2O[C@H](CC(=O)N3CCOCC3)CC[C@H]21 | -31 | 3 | -14 | 12[16.7 µM] | -2[16.7 µM] | /
CC(=O)N(C)C[C@H]1Oc2ccccc2C(=O)N(C)C[C@H]1C | -12 | 2 | / | / | / | /

Bioassay records as filed in PubChem BioAssay.
